Experimental data reported in ChEMBL document CHEMBL1138561, “Synthesis of novel N-protected hydrophobic phenylalanines and their application in potential antibacterials” (2009).
Values after ≈ are worked out from the molar mass of the structure shown.

Key:
Enterococcus faecalis = assay: Antibacterial activity against vancomycin-sensitive Enterococcus faecalis; type: functional
Outline: (§1)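 Broth microdilution in Mueller–Hinton medium, with the inoculum a 1/10 dilution of seed culture. Peptoids were dissolved in 50% MeOH/H2O to 1 mg/mL, added to the top row and serially diluted down the plate. Plates were incubated at 37 °C with shaking at 100 rpm for 18 h, with two peptoids per plate.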

Staphylococcus aureus = assay: Antibacterial activity against Staphylococcus aureus ATCC 6538 after 18 hrs; type: functional; details: ATCC 6538, 18 h; outline: as §1

SMILES | MIC (Enterococcus faecalis) [µg/mL] | MIC (Staphylococcus aureus) [µg/mL]
C=CCOc1ccc(C[C@H](NC(C)=O)C(=O)N[C@@H](CCCCN)C(=O)N[C@H](CCCNC(=N)N)C(=O)N[C@@H](CC=C)C(=O)OCc2ccccc2)cc1.Cl.Cl | > 125 | > 125
C=CC[C@H](NC(=O)[C@@H](CCCNC(=N)N)NC(=O)[C@H](CCCCN)NC(=O)[C@H](Cc1ccc(-c2cc3ccccc3c3ccccc23)cc1)NC(C)=O)C(=O)OCc1ccccc1.Cl.Cl | > 125 | 7.8
C=CC[C@H](NC(=O)[C@H](CCCCN)NC(=O)[C@H](Cc1ccc(-c2c3ccccc3cc3ccccc23)cc1)NC(C)=O)C(=O)OC.Cl | > 125 | 31.3
C=CC[C@H](NC(=O)[C@H](CCCCN)NC(=O)[C@H](Cc1ccc(-c2cc3ccccc3c3ccccc23)cc1)NC(C)=O)C(=O)OC.Cl | > 125 | 15.6
C=CC[C@H](NC(=O)[C@@H](CCCNC(=N)N)NC(=O)[C@H](CCCCN)NC(=O)[C@H](Cc1ccc(-c2c3ccccc3cc3ccccc23)cc1)NC(C)=O)C(=O)OCc1ccccc1.Cl.Cl | > 125 | 15.6
CN[C@H](CC(C)C)C(=O)N[C@H]1C(=O)N[C@@H](CC(N)=O)C(=O)N[C@H]2C(=O)N[C@H]3C(=O)N[C@H](C(=O)N[C@H](C(=O)O)c4cc(O)cc(O)c4-c4cc3ccc4O)[C@H](O)c3ccc(c(Cl)c3)Oc3cc2cc(c3O[C@@H]2O[C@H](CO)[C@@H](O)[C@H](O)[C@H]2O[C@H]2C[C@](C)(N)[C@H](O)[C@H](C)O2)Oc2ccc(cc2Cl)[C@H]1O [VANCOMYCIN] |  | 1.95 (≈ 1.35 µM)
